ChEMBL document CHEMBL4251647, “Synthesis, anticancer activity and mechanism of action of new thiazole derivatives” (Eur J Med Chem, 2018)

Assays:
HL-60 [1] = assay: Cytotoxicity against human HL60 cells assessed as inhibition of cell viability at 25 ug/ml after 72 hrs by MTT assay relative to control; type: functional; conditions: HL-60, 72 h
Summary of the method: (§1)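 Single-concentration MTT screen at 25 µg/mL for 72 h. Seeding was 3 x 10^5 cells/mL (HL-60, K562) or 1 x 10^5 cells/mL (adherent), with 24 h preincubation. MTT was added for the final 3 h, formazan dissolved in DMSO and absorbance read at 560 nm. Results are given as percent inhibition ± SD.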

K562 [2] = assay: Cytotoxicity against human K562 cells assessed as inhibition of cell viability after 48 hrs by MTT assay; type: functional, cell-based; conditions: K562, 48 h
Summary of the method: (§2)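 K562 cells (3 x 10^5 cells/mL, RPMI-1640 with 10% FBS) were treated with serial dilutions for 24 or 48 h. Viability was read by MTT (absorbance at 560 nm after DMSO solubilisation), and IC50 was obtained by regression.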

HEp-2 [3] = assay: Cytotoxicity against human Hep2 cells assessed as inhibition of cell viability at 25 ug/ml after 72 hrs by MTT assay relative to control; type: functional; conditions: HEp-2, 72 h; summary of the method: as §1
[4] = Selectivity index, ratio of IC50 for human PBMC to IC50 for human K562 cells; type: toxicity; conditions: human PBMC and human K562 cells, read-out: Ratio IC50
Summary of the method: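 Ratio of IC50 in PBMC (Alamar blue, 72 h) to IC50 in K562 cells (MTT, 72 h), calculated as SI = IC50(PBMC)/IC50(K562).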

K562 [5] = assay: Cell cycle arrest in human K562 cells assessed as accumulation at G1-phase at 34 uM after 48 hrs by flow cytometry (reference value: 45.54 +/- 1.34%); type: functional
Summary of the method: (§3)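 K562 cells seeded at 3 x 10^5 cells/mL in RPMI-1640 and exposed 48 h at 37 °C, 5% CO2. Cells were stained with propidium iodide (Guava cell cycle kit) and 5,000 events acquired by flow cytometry. Vehicle control was 0.1% DMSO. Two independent experiments, each in triplicate.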

K562 [6] = assay: Induction of DNA damage in human K562 cells at 34 uM after 48 hrs by propidium iodide staining based flow cytometry (reference value: 3.62 +/- 0.37%); type: functional
K562 [7] = assay: Cell cycle arrest in human K562 cells assessed as accumulation at G2/M-phase at 17 uM after 48 hrs by flow cytometry (reference value: 35.97 +/- 1.94%); type: functional; summary of the method: as §3
K562 [8] = assay: Cytotoxicity against human K562 cells assessed as inhibition of cell viability by MTT assay; type: functional, cell-based; conditions: TDE = time-dependent effect
PBMC = assay: Cytotoxicity against human PBMC cells assessed as inhibition of cell viability after 72 hrs by alamar blue assay; type: cell-based
Summary of the method: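 PBMC from healthy donors were grown in RPMI-1640 with 20% FBS and 2% phytohaemagglutinin, then plated at 10^6 cells/mL. After 24 h, compounds (0.048–25 µg/mL, in DMSO) were added for 72 h. Resazurin was added for the final 24 h and absorbance read at 570 and 595 nm as percent of control.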

K562 [9] = assay: Induction of mitochondrial membrane potential depolarization in human K562 cells at 34 uM after 48 hrs by Rho-123 staining based flow cytometry (reference value: 12.24 +/- 0.61%); type: functional
K562 [10] = assay: Induction of DNA damage in human K562 cells at 17 uM after 48 hrs by propidium iodide staining based flow cytometry (reference value: 3.62 +/- 0.37%); type: functional
K562 [11] = assay: Cell cycle arrest in human K562 cells assessed as accumulation at G2/M-phase at 34 uM after 48 hrs by flow cytometry (reference value: 35.97 +/- 1.94%); type: functional; summary of the method: as §3
NCI-H292 [12] = assay: Cytotoxicity against human NCI-H292 cells assessed as inhibition of cell viability at 25 ug/ml after 72 hrs by MTT assay relative to control; type: functional; conditions: NCI-H292, 72 h; summary of the method: as §1
HEp-2 [13] = assay: Cytotoxicity against human Hep2 cells assessed as inhibition of cell viability after 72 hrs by MTT assay; type: functional, cell-based; conditions: HEp-2, 72 h
Summary of the method: (§4)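 MTT assay. Leukaemic lines were seeded at 3 x 10^5 cells/mL and adherent lines at 1 x 10^5 cells/mL, then preincubated 24 h. Compounds were added at 0.098–25.0 µg/mL for 72 h, with MTT for the last 3 h. Formazan was dissolved in DMSO and read at 560 nm. IC50 came from regression; triplicate, two independent experiments.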

K562 [14] = assay: Cytotoxicity against human K562 cells assessed as inhibition of cell viability at 25 ug/ml after 72 hrs by MTT assay relative to control; type: functional; conditions: K562, 72 h; summary of the method: as §1
K562 [15] = assay: Cytotoxicity against human K562 cells assessed as inhibition of cell viability after 24 hrs by MTT assay; type: functional, cell-based; conditions: K562, 24 h; summary of the method: as §2
K562 [16] = assay: Cell cycle arrest in human K562 cells assessed as accumulation at S-phase at 34 uM after 48 hrs by flow cytometry (reference value: 17.39 +/- 0.84%); type: functional; summary of the method: as §3
HT-29 [17] = assay: Cytotoxicity against human HT-29 cells assessed as inhibition of cell viability at 25 ug/ml after 72 hrs by MTT assay relative to control; type: functional; conditions: HT-29, 72 h; summary of the method: as §1
K562 [18] = assay: Cytotoxicity against human K562 cells assessed as inhibition of cell viability after 72 hrs by MTT assay; type: functional, cell-based; conditions: K562, 72 h; summary of the method: as §4
K562 [19] = assay: Induction of mitochondrial membrane potential depolarization in human K562 cells at 17 uM after 48 hrs by Rho-123 staining based flow cytometry (reference value: 12.24 +/- 0.61%); type: functional
K562 [20] = assay: Cell cycle arrest in human K562 cells assessed as accumulation at G1-phase at 17 uM after 48 hrs by flow cytometry (reference value: 45.54 +/- 1.34%); type: functional; summary of the method: as §3
HT-29 [21] = assay: Cytotoxicity against human HT-29 cells assessed as inhibition of cell viability after 72 hrs by MTT assay; type: functional, cell-based; conditions: HT-29, 72 h; summary of the method: as §4
HL-60 [22] = assay: Cytotoxicity against human HL60 cells assessed as inhibition of cell viability after 72 hrs by MTT assay; type: functional, cell-based; conditions: HL-60, 72 h; summary of the method: as §4
K562 [23] = assay: Cell cycle arrest in human K562 cells assessed as accumulation at S-phase at 17 uM after 48 hrs by flow cytometry (reference value: 17.39 +/- 0.84%); type: functional; summary of the method: as §3
Erythrocyte = assay: Hemolytic activity in human erythrocytes after 1 hr by spectrophotometric method; type: ADME, cell-based
Summary of the method: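 Human erythrocytes as a 2% suspension in 0.85% NaCl with 10 mM CaCl2 were exposed to 0.78–250 µg/mL for 1 h at room temperature. After centrifugation, released haemoglobin in the supernatant was read at 540 nm. Triton X-100 (1%) served as positive control; EC50 is the concentration giving 50% haemolysis.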

NCI-H292 [24] = assay: Cytotoxicity against human NCI-H292 cells assessed as inhibition of cell viability after 72 hrs by MTT assay; type: functional, cell-based; conditions: NCI-H292, 72 h; summary of the method: as §4

FC(F)(F)c1ccc(/C=N/Nc2nc(-c3ccc(Cl)cc3Cl)cs2)cc1
inhibition at 25 µg/mL (HL-60 [1]): 91.1%
IC50 (K562 [2]): 17.8 µM
inhibition at 25 µg/mL (HEp-2 [3]): 96.7%
selectivity ratio [4]: 7.85
Activity (K562 [5]): 82.74%
Activity (K562 [6]): 22.43%
Activity (K562 [7]): 7.51%
Activity (K562 [8]): Tde
IC50 (PBMC): 43 µM
Activity (K562 [9]): 37.12%
Activity (K562 [10]): 19.74%
Activity (K562 [11]): 11.47%
inhibition at 25 µg/mL (NCI-H292 [12]): 96.5%
IC50 (HEp-2 [13]): 7.65 µM
inhibition at 25 µg/mL (K562 [14]): 88.9%
IC50 (K562 [15]): > 60.1 µM
Activity (K562 [16]): 6.72%
inhibition at 25 µg/mL (HT-29 [17]): 79.5%
IC50 (K562 [18]): 5.48 µM
Activity (K562 [19]): 25.05%
Activity (K562 [20]): 85.25%
IC50 (HT-29 [21]): 11.2 µM
IC50 (HL-60 [22]): 17.8 µM
Activity (K562 [23]): 7.23%
EC50 (Erythrocyte): > 250 µg/mL
IC50 (NCI-H292 [24]): 10.4 µM
